The results in this text go back to ChEMBL document CHEMBL1122016, “Aminotetralins as narcotic antagonists. 2. Synthesis and opiate-related activity of 1-phenyl-3-aminotetralins” (1982).

For assay [1], the species on record is Mus musculus. The experiment in a line: activity in the mouse hotplate procedure. Type of assay: functional.
The subject of assay [2] is Mus musculus. The experiment in a line: The ability to reverse an ED50 dose of morphine when tested in mice by the tail-flick procedure at the dose of 30 mg/kg (s.c.) value expressed as narcotic-antagonistic activity. It is filed as functional. In short, it runs like this: (§1)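 Mouse tail-flick antagonism assay: test agents given subcutaneously as hydrochloride salts of racemic mixtures, each at 30, 10, 3 and 1 mg/kg, against a subcutaneous ED50 dose of morphine. The read-out is percent inhibition, meaning reversal, of the morphine tail-flick response. Testing was performed by an outside laboratory (NIDA).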

Assay [3] relates to Mus musculus. The experiment in a line: The ability to reverse an ED50 dose of morphine when tested in mice by the tail-flick procedure at the dose of 3 mg/kg (s.c.) value expressed as narcotic-antagonistic activity. It is filed as functional. In short, it runs like this:
as §1

For assay [4], the system named is Mus musculus. Description: The ability to reverse an ED50 dose of morphine when tested in mice by the tail-flick procedure at the dose of 10 mg/kg (s.c.) value expressed as narcotic-antagonistic activity. It is filed as functional. In short, it runs like this:
as §1

For assay [5], the system named is Mus musculus. Description: The ability to reverse an ED50 dose of morphine when tested in mice by the tail-flick procedure at the dose of 1 mg/kg (s.c.) value expressed as narcotic-antagonistic activity. Type of assay: functional. In short, it runs like this:
as §1

Assay [6] deals with Mus musculus. The experiment in a line: The Narcotic-antagonistic activity the ability to reverse an ED50 dose of morphine when tested in mice by the tail-flick procedure at the dose of 10 mg/kg (s.c.). It is filed as functional. The settings on record: sc. The essentials:
as §1

In assay [7] the test system is Mus musculus. The experiment in a line: The Narcotic-antagonistic activity the ability to reverse an ED50 dose of morphine when tested in mice by the tail-flick procedure at the dose of 1 mg/kg (s.c.). Type of assay: functional. The settings on record: sc. The essentials:
as §1

The test system of assay [8] is Mus musculus. Description: The Narcotic-antagonistic activity the ability to reverse an ED50 dose of morphine when tested in mice by the tail-flick procedure at the dose of 30 mg/kg (s.c.). It is filed as functional. The settings on record: sc. In short, it runs like this:
as §1

The test system of assay [9] is Mus musculus. Description: The Narcotic-antagonistic activity the ability to reverse an ED50 dose of morphine when tested in mice by the tail-flick procedure at the dose of 3 mg/kg (s.c.). Type of assay: functional. The settings on record: sc. In short, it runs like this: as §1
Assay [10] has as its system Monkey. The experiment in a line: Compound was tested for signs of opiate abstinence at 5 mg/kg dose in monkeys; No effect. Details: dose 5 mg/kg. Type of assay: functional, organism-based. The settings on record: Cercopithecidae.

The source made the active and inactive calls. No cut-off for these calls is given here.

For `CN1CC[C@]23c4c5ccc(O)c4O[C@H]2[C@@H](O)C=C[C@H]3[C@H]1C5.CN1CC[C@]23c4c5ccc(O)c4O[C@H]2[C@@H](O)C=C[C@H]3[C@H]1C5.O=S(=O)(O)O`, the ED50 in [1] was found to be 1.2 mg/kg.

Turning to `C=CCN1CC[C@]23c4c5ccc(O)c4O[C@H]2C(=O)CC[C@@]3(O)[C@H]1C5.Cl` [NALOXONE HYDROCHLORIDE], the AD50 in assay [2], in assay [3], in [4] and in [5] was 0.031 mg/kg throughout.

As for `CN(CC1CC1)[C@@H]1Cc2ccccc2[C@@H](c2ccccc2)C1`, in assay [1], it took a dose of 9.1 mg/kg to reach the 50% effect level (ED50). This compound also showed an inhibition in vivo at 10 mg/kg in [6] of 54%. Also, in [7], the inhibition in vivo at 1 mg/kg turned out to be 60%. Also, in assay [8], the inhibition in vivo at 30 mg/kg was found to be 0%. Further, at 3 mg/kg the inhibition in vivo in [9] was 100%. For the same compound, in [10], the outcome was inactive.

In assay [1], `CN(CC1CC1)[C@@H]1Cc2ccccc2[C@H](c2ccccc2)C1` had an ED50 of 6.3 mg/kg. Besides, the inhibition in vivo at 1 mg/kg in assay [7] worked out at 75%. In [9], the inhibition in vivo at 3 mg/kg came out at 100%.

Turning to `COc1ccc2c3c1O[C@H]1[C@@H](O)C=C[C@H]4[C@@H](C2)N(C)CC[C@@]341.O=S(=O)(O)O`, the ED50 in assay [1] was determined as 7.5 mg/kg.

As for `CN(CC1CC1)C1C=C(c2ccccc2)c2ccccc2C1` (stereo unspecified), the ED50 in [1] was greater than 50 mg/kg.

For orientation: ED50 means the dose at which the effect has come halfway, by size or by number of responders. Broadly, the inhibition in vivo is the change of the read-out against control, counted positive when it falls.
